Laboratory results from ChEMBL document CHEMBL4196173, “Stabilized β-Hairpin Peptide Inhibits Insulin Degrading Enzyme” (J Med Chem, 2018).
Calls of active or inactive are those of the source. The calls are words filed in the database; no cut-off is given here.

What was measured:
[1] = target: T1, Insulin-degrading enzyme (Mus musculus, UniProt Q9JHR7); test: Inhibition of mouse His-tagged IDE (42 to 1019 residues) using fluorophore/quencher-tagged RPPGFSAFK(Dnp)-OH peptide as substrate preincubated for 10 mins followed by substrate addition measured over 5 mins by TR-FRET assay
T1 sequence (Q9JHR7 whole entry): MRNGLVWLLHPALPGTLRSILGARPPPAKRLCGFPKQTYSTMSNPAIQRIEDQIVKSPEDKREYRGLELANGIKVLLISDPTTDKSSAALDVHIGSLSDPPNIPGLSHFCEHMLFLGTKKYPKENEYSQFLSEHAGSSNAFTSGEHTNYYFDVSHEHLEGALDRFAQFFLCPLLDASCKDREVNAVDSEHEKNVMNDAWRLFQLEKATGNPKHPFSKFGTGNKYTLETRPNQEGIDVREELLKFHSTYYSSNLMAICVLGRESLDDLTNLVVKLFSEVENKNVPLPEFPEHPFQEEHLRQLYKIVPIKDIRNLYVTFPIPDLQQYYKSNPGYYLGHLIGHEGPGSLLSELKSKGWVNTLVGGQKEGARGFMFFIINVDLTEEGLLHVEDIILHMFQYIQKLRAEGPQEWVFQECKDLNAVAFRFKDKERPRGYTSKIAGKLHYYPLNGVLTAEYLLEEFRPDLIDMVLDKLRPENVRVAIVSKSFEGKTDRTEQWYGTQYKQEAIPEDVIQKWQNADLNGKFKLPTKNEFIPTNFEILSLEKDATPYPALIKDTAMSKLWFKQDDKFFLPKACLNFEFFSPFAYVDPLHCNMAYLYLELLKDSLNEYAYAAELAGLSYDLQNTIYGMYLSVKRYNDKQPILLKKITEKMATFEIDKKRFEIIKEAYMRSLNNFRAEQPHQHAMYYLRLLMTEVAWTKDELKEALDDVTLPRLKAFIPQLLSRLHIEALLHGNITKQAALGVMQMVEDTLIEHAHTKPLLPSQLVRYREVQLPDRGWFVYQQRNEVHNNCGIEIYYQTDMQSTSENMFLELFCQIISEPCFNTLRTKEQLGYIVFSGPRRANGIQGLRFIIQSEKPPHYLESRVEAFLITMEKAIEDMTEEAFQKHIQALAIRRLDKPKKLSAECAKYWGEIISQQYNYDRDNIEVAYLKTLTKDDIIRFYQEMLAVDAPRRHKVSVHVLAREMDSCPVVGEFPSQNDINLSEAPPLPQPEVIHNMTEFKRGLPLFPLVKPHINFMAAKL

[2] = target: Insulin-degrading enzyme (Homo sapiens, UniProt P14735, E111Q); test: Binding affinity to IDE E111Q mutant (unknown origin) using N-terminal FITC-labeled compound after 2 hrs in absence of light at 298 K by fluorescence polarization assay
Sequence of Insulin-degrading enzyme (Homo sapiens, UniProt P14735, E111Q) (P14735 whole entry E111Q): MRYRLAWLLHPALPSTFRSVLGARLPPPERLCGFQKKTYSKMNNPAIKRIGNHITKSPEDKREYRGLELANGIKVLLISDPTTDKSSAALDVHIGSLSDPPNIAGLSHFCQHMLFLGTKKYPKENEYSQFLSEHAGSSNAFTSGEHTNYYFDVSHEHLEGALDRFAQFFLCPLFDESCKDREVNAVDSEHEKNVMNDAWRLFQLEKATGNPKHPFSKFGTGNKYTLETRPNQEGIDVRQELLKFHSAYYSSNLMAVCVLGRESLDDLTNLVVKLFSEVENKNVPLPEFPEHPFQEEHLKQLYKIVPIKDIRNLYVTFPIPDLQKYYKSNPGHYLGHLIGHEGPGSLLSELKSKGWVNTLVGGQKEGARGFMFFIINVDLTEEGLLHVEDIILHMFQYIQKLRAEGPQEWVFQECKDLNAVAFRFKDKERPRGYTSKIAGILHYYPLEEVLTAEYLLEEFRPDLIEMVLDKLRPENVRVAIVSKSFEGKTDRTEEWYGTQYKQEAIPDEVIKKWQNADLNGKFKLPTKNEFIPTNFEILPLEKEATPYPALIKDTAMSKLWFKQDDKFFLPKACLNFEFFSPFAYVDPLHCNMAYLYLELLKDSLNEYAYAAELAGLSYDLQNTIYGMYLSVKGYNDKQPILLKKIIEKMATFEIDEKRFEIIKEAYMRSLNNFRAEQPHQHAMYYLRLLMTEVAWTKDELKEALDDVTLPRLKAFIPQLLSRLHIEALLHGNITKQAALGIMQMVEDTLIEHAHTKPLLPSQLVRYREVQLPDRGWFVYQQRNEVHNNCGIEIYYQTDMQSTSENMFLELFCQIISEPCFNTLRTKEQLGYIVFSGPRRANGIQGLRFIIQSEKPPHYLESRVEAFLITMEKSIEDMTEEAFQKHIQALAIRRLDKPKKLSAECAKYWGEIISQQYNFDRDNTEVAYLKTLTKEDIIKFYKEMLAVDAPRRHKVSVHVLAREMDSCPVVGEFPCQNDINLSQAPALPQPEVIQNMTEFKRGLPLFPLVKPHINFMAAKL
Method in brief: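 IDE-E111Q was titrated against 20 nM FITC-labelled peptide in 20 mM Tris-HCl pH 8.0, 50 mM NaCl, 1 mM TCEP and incubated 2 h at 277 K in the dark. Polarization was read at 298 K (ex 480, em 535 nm) and plotted against IDE concentration. Three independent experiments, each in duplicate.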

[3] = target: Insulin-degrading enzyme (Homo sapiens) (UniProt P14735); test: Inhibition of IDE (unknown origin) assessed as potentiation of insulin-induced AKT phosphorylation in rat skeletal muscle cells at 100 uM preincubated for 10 mins followed insulin addition measured by Western blot analysis; assay type: cell-based
Sequence of Insulin-degrading enzyme (Homo sapiens) (P14735 whole entry): as the sequence (P14735 whole entry E111Q) above, with Q111E counted along it
Method in brief: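 Rat skeletal muscle cells were treated with 100 nM IDE plus peptide, for 10 min or at time points up to 24 h with 100 μM. Insulin (10 nM) was then added for 10 min. RIPA lysates were run on 10% SDS-PAGE and blotted for pAKT and AKT with GAPDH as loading control. Densitometry on three regions, two-tailed t test.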

[4] = Drug uptake in human HeLa cells at 5 uM using FITC-labeled compound after 2 hrs at 310 K by DAPI-staining based confocal microscopy; assay type: ADME, cell-based
[5] = Drug uptake in human HeLa cells at 5 uM using FITC-labeled compound after 2 hrs at 310 K by trypan blue-fluorescence based FACS analysis; assay type: ADME, cell-based
Method in brief: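 HeLa cells were grown overnight in DMEM with 10% FBS, then given 5 μM FITC-labelled peptide in FBS-free medium for 2 h at 310 K. Cells were washed with PBS and 0.4% trypan blue, trypsinized and washed. Mean fluorescence was measured by flow cytometry with gated cell counts. Three independent experiments.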

[6] = tested on: Mus musculus; test: Anti-diabetic activity in DIO C57BL/6J mouse model assessed as reduction in glucose levels at 80 mg/kg, ip administered 30 min prior to glucose stimulation […] by GTT; assay type: functional, organism-based
[7] = tested on: Mus musculus; test: Hypoglycemic activity in lean C57BL/6J mouse at 80 mg/kg, ip administered 30 min prior to insulin injection measured up to 75 mins post insulin injection by ITT; assay type: functional, organism-based
Method in brief: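 Lean male mice were fasted 6 h, then given 80 mg kg−1 i.p. or PBS (n = 6) 30 min before subcutaneous insulin (0.25 U kg−1 in saline). Tail blood glucose was read at −30 to 75 min. Mean ± SEM, two-tailed t test, repeated three times.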

[8] = tested on: Mus musculus; test: Induction of insulin levels in lean C57BL/6J mouse at 80 mg/kg, ip after 30 to 120 mins post injection by ELISA; assay type: functional, organism-based
Method in brief: (§1)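 Male lean C57BL/6J mice received 80 mg kg−1 i.p. (n = 5) or PBS. At 30 or 120 min, heparinized blood was taken from tail or eye socket and spun to plasma. Insulin (5 μL plasma), C-peptide, glucagon, beta-endorphin and TNF alpha (10 μL each) were measured by ultrasensitive ELISA. Mean ± SEM, two-tailed t test.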

[9] = tested on: Mus musculus; test: Induction of glucagon levels in lean C57BL/6J mouse at 80 mg/kg, ip after 30 to 120 mins post injection by ELISA; assay type: functional, organism-based; method in brief: as §1
[10] = tested on: Mus musculus; test: Effect on basal c-peptide levels in lean C57BL/6J mouse at 80 mg/kg, ip after 30 to 120 mins post injection by ELISA; assay type: ADME, organism-based; conditions: in vivo; method in brief: as §1
[11] = tested on: Mus musculus; test: Effect on basal TNFalpha levels in lean C57BL/6J mouse at 80 mg/kg, ip after 30 to 120 mins post injection by ELISA; assay type: ADME, organism-based; conditions: in vivo; method in brief: as §1
[12] = Tmax in lean C57BL/6J mouse at 100 mg/kg, ip by LC-MS analysis; assay type: ADME, organism-based; conditions: in vivo
Method in brief: (§2)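 Male lean C57BL/6J mice, 13–15 weeks old, given one i.p. dose of 100 mg kg−1 (n = 5). Tail or eye-socket blood was taken from 20 min to 43 h and spun to plasma. 30 μL plasma was mixed with 100 μL 10% TCA in H2O/CH3CN (1:1) and chilled at 277 K for 15 min. After centrifugation the peptide left in the supernatant was quantified by LC–MS. Two independent experiments.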

[13] = Cmax in lean C57BL/6J mouse at 100 mg/kg, ip by LC-MS analysis; assay type: ADME, organism-based; set-up: dose 100 mg/kg, route intraperitoneal; conditions: in vivo; method in brief: as §2
[14] = tested on: Mus musculus; test: AUC (0 to 43 hrs) in lean C57BL/6J mouse at 100 mg/kg, ip by LC-MS analysis; assay type: ADME, organism-based; set-up: time < 43 hr, dose 100 mg/kg, route intraperitoneal; conditions: in vivo; method in brief: as §2
[15] = Drug uptake in brain parenchyma of lean C57BL/6J mouse at 40 mg/kg, iv using cy5-labeled compound by two-photon microscopic analysis; conditions: in vivo

- IC50 [1]: 22 nM
- Kd [2]: 22 nM
- inhibition [3]: Active
- Drug uptake [4]: Active
- Drug uptake [5]: Active
- Tmax [12]: 1.4 h
- Cmax [13]: 619 µg/mL
- AUC [14]: 7600 µg·h/mL
- Drug uptake [15]: Not Active
SMILES: CC(=O)N[C@@H](CCC(=O)O)C(=O)N[C@@H](Cc1c[nH]c2ccccc12)C(=O)N[C@@H](CCCNC(=N)N)C(=O)N[C@@H](Cc1ccccc1)C(=O)N[C@H]1CC(=O)NC[C@@H](C(=O)N[C@@H](CC(C)C)C(=O)N[C@@H](Cc2ccc(O)cc2)C(=O)N[C@@H](CC(C)C)C(=O)N[C@H](C(=O)N[C@@H](CS)C(=O)NCC(N)=O)C(C)C)NC(=O)[C@H](CCC(=O)O)NC(=O)[C@@H]2CCCN2C(=O)[C@H]2CCCN2C(=O)CNC1=O
- Activity [6]: Active
- Activity [7]: Active
- Activity [8]: Active
- Activity [9]: Active
- Activity [10]: Non-Toxic
- Activity [11]: Non-Toxic
